Screens from PubChem BioAssay.
SR-BI DiI inh: blocks mouse SR-BI lipid uptake from DiI-HDL; Q61009; ldlA[mSR-BI] CHO cells, DiI-HDL uptake fluorescence, 3 h; inhibition, % at 12.5 µM; 320,000 compounds, 0.96% hits; AID 488896;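 active = mean replicate inhibition of at least 70% and a set share of replicates each scoring 70 or more; inconclusive = meets just one of the two criteria; inactive = fails both criteria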;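 note: 0% = median of neutral control wells and 100% = median of positive control wells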
FXN GAA850 act: activators of GAA850 frataxin (FXN) promoter; 360,000 compounds, 0.56% hits; AID 540364; activation, % at 6 µM; HEK293 lucGAA850 FXN promoter luciferase reporter, 24 h; percent of 10 µM SAHA response;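 active = activation above the average of all compounds screened plus 3 SD, cutoff fixed separately per campaign, cut at about 7.5% in these data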;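 note: 0% = DMSO wells and 100% = 10 µM SAHA wells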
AHR activator: activators of human aryl hydrocarbon receptor; AID 2796; AHR-responsive luciferase reporter cells, luminescence; activation, % at 5 µM; 320,000 compounds, 2.5% hits; in the data active = activation above about 47%;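 note: 0% = vehicle wells and 100% = reference agonist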
HIF act: HIF pathway transcriptional activation; U2OS HRE-luciferase reporter, luminescence; normalized: DMSO 0%, desferrioxamine 100%; activation, % at 7.5 µM (by protocol); 300,000 compounds, 0.32% hits;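 active = mean activation of at least 10% of the iron chelator positive control signal, with at least half of replicates also reaching 10%; inconclusive = mean and replicate majority disagree about reaching 10%; inactive = mean and most replicates under 10%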
ABCB6 inh MLPCN: blocks the human ABCB6 transporter; Q9NP58; AID 602162; 360,000 compounds, 0.19% hits; fluorescence ratio to DMSO, % at 10 µM; K562-ABCB6 porphyrin accumulation, flow cytometry, 1 h; stronger effect = lower value;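 active = fluorescence ratio to DMSO below 75%, the collection mean minus 3 SD; inconclusive = too few cells collected in the well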;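 note: signal is porphyrin accumulated inside mitochondria; 100% equals median channel fluorescence of DMSO control wells; lower ratio means ABCB6 inhibition with less porphyrin fluorescence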
Target sequence (Q9NP58 whole entry, looked up): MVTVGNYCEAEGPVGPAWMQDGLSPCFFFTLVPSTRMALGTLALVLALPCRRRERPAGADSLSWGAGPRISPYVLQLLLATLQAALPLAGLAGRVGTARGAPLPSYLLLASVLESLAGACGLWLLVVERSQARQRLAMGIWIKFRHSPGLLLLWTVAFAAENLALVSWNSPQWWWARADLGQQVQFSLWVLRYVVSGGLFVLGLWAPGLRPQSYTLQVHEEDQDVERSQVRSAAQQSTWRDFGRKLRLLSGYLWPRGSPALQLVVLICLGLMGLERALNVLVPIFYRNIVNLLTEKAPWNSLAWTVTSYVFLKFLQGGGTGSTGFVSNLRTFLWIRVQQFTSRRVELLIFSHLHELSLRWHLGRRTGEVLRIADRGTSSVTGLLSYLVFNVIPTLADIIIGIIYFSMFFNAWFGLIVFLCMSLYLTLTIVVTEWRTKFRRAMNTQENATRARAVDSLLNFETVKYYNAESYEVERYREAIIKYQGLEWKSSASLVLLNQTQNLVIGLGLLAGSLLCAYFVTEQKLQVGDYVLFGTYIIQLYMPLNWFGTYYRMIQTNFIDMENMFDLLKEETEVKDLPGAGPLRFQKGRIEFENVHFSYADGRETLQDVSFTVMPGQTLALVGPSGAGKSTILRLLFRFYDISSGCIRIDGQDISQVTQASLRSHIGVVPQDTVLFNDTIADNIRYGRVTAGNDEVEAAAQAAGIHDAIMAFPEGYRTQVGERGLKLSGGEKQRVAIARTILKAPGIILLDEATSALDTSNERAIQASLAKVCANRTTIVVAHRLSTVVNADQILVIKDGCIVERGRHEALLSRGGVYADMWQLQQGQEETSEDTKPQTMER
SR-BI uptake up: SR-BI HDL lipid transfer activation | CHO ldlA[mSR-BI] cells, DiI-HDL uptake fluorescence, 3 h; 100 = double the neutral-control signal | activation, % at 12.5 µM | 320,000 compounds, 0.096% hits | AID 504775;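 active = mean replicate activation of at least 60% and every replicate at or above 60%; inconclusive = mean or all-replicate condition met, but not both; inactive = mean below 60% and not all replicates reaching 60%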;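 note: 0% = median plate neutral-control signal and 100% = twice that signal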
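system = CHO ldlA[mSR-BI] cells, LDL receptor-null, SR-BI overexpressing | medium = Ham's F12 with 0.5% BSA, HEPES 25 mM, pH 7.4 | probe or stimulus = DiI-HDL 10 µg/mL | compound dosing = single-point compound dose | incubation = compound exposure 3 h, 37 °C | technique = DiI fluorescence, bottom read | read-out = cell-associated DiI fluorescence as measure of HDL uptake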
ABCB6 blocker 1: inhibitors of human ABC transporter ABCB6. AID 602430. ratio response (% of DMSO), % at 10 µM. shares compounds with ABCB6 inh MLPCN. 700 tested, under 10 active. K562-ABCB6 porphyrin accumulation, flow cytometry, 1 h; stronger effect = lower value;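 active = repeat-averaged ratio response below 75% of DMSO, the collection mean minus 3 SD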;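 note: median porphyrin fluorescence at 575 nm with 488 nm excitation from mitochondria; lower ratio means less porphyrin signal so ABCB6 inhibition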
Numbers without * were called inactive; ? = inconclusive; nt = no result given. An excerpt weighted towards active compounds, which were near 3.9% of everything screened.

SMILES	SR-BI DiI inh	FXN GAA850 act	AHR activator	HIF act	ABCB6 inh MLPCN	SR-BI uptake up	ABCB6 blocker 1
O=[N+]([O-])c1ccc(-c2nc(-c3cccs3)c(-c3cccs3)[nH]2)cc1	69	-2	40	1	469	-69	nt
CCOC(=O)c1c(NC(=O)CCN2C(=O)c3ccccc3C2=O)sc(C(=O)OC(C)C)c1C	73*	1	-4	0	70*	-73	99
COc1ccc(CCNC(=O)C2CCCN(C(=O)c3ccc(Cl)cc3)C2)cc1 (centres undefined)	-2	-1	0	0	73*	2	102
Cc1cccc(CS(=O)(=O)c2ncc(Cl)c(C(=O)Nc3c(C)cccc3C)n2)c1	-5	-2	-3	1	100	5	94
O=C(CSc1ncnc2c1oc1ccccc12)Nc1cccc(Cl)c1	-5	1	19	1	95	5	nt
Cc1[nH]n(-c2ccc([N+](=O)[O-])cc2)c(=O)c1C=NCCc1c[nH]c2ccccc12	5	1	6	0	96	-5	nt
COc1cccc(NC(=O)NC2CCN(Cc3nnnn3Cc3ccc4c(c3)OCO4)CC2)c1	30	1	4	0	117	-30	nt
NNC(=O)CC1=NNC(=O)C1	-8	0	nt	nt	105	8	nt
CC1=CC(=C2C(=O)c3ccccc3C2=O)C=C(C)N1Cc1ccco1	-8	5	11	2	66*	8	103
Cc1cccc(Cn2nc(C)c(NC(=O)c3ccc(F)cc3)c2C)c1	-6	0	-1	-1	88	6	nt
NC(=S)NN=C(c1ccccc1)c1ccccc1	36	0	-1	0	98	-36	nt
CNC(=O)c1cc(Nc2nnc(-c3ccc(C)c(S(N)(=O)=O)c3)c3ccccc23)ccc1OC	67	1	4	-5	74*	-67	101
COC(=O)c1ccc(C(=O)OC)c(NC(=O)COC(=O)C23CC4CC(CC(O)(C4)C2)C3)c1	20	0	1	1	93	-20	nt
COc1ccc(CNC(=O)CSc2nnc(C)s2)cc1	-23	-2	0	0	74*	23	97
COc1cc2[nH]c(=S)nc(NC3CCCCCC3)c2cc1OC	0	0	41	0	73*	0	99
C/C(CC(=O)N1CCN(C=O)CC1)=N\NC(=O)c1cccc([N+](=O)[O-])c1	-23	-1	9	-1	98	23	nt
O=C(O)c1ccc(CSCc2ccco2)cc1	-6	-1	2	0	74*	6	99
Cc1ccc(C(C)C)c(OCc2ccc(-c3nnco3)cc2)c1	32	-3	-7	-2	100	-32	nt
O=C(Nc1ccc(NC(=O)c2cccs2)cc1Cl)c1ccco1	36	3	-7	1	88	-36	nt
O=C(N/N=C/c1ccncc1)c1sc2ccccc2c1Cl	21	1	7	0	98	-21	nt
O=C(C1CCCN(c2ncnc3c2nc2n3CCCCC2)C1)N1CCN(c2cccc(Cl)c2)CC1 (centres undefined)	26	1	0	0	96	-26	nt
CN1CCN(c2nc3ccccc3nc2C(C#N)C(=O)OC2CCCCC2)CC1 (centres undefined)	19	0	3	-1	65*	-19	99
CC(C)C(C(=O)NCc1ccco1)N(C(=O)CNS(=O)(=O)c1ccc(Cl)cc1)C1CCCC1 (centres undefined)	5	-7	-3	0	94	-5	nt
CC(C)CN(C(=O)COC(=O)c1ccccc1NCc1ccco1)c1c(N)n(Cc2ccccc2)c(=O)[nH]c1=O	27	-1	2	0	100	-27	nt
Cc1ccc(NC(=O)c2nc(S(=O)(=O)Cc3ccccc3)ncc2Cl)cc1	-10	5	15	-2	35*	10	85
SMILES	SR-BI DiI inh	FXN GAA850 act	AHR activator	HIF act	ABCB6 inh MLPCN	SR-BI uptake up	ABCB6 blocker 1
Cc1ccccc1NC(=S)Nc1ccccn1	3	4	15	1	108	-3	nt
CCCCOCCCNC(=O)c1ccc2c(c1)OCO2	-18	2	13	nt	94	18	nt
CCOC(=O)c1ccccc1NC(=O)CSc1nnc(Cc2cccn2C)n1-c1ccc(F)cc1	35	0	3	0	65*	-35	100
CCCCCC(O)(c1ccccc1)C(CN1CCOCC1)c1ccccc1 (centres undefined)	-20	0	nt	1	72*	20	100
CCOc1ccc(CCNC(=O)CSc2n[nH]c(N)n2)cc1OCC	0	6	13	-1	99	0	nt
O=C(NCc1ccccc1)c1cc(-c2cccs2)on1	1	3	1	4	62*	-1	101
Cc1c(C(=O)N(Cc2ccccc2)Cc2cccs2)cnn1-c1ccc(Cl)cc1	17	0	2	-1	14*	-17	100
Cc1ccc(C)c(-c2cc(C(=O)NC3CC3)c3ccccc3n2)c1	31	1	nt	nt	102	-31	nt
Cn1c(-c2ccsc2)c(-c2cccs2)c2cc(-c3ccc4[nH]ccc4c3)ccc21	34	0	35	nt	107	-34	nt
O=C(c1cccs1)N1CCC(c2nc3c(nnn3Cc3c(Cl)cccc3Cl)c(=O)[nH]2)CC1	nt	2	2	-1	96	nt	100
COc1ccc(CCN2CC(C(=O)N(C)Cc3ccccc3OC)CCC2=O)cc1 (centres undefined)	-5	-1	3	0	102	5	nt
CC(C)N1CCc2c(sc(NC(=O)c3ccc4ccccc4c3)c2C(N)=O)C1	21	3	6	0	106	-21	nt
O=C(CSc1nc2ccsc2c(=O)n1Cc1ccc(C(=O)O)cc1)NCC1CCCO1 (centres undefined)	-12	1	2	0	98	12	nt
C/C(=N\Nc1ccccn1)c1ccc(C(C)C)cc1	4	6	-1	6	106	-4	nt
CC1=C[C@@H](C)[C@@H](c2ccccc2)OC1=O	8	0	-1	1	103	-8	nt
CC1(C(=O)NS(=O)(=O)c2ccccc2)CCN1C(=O)CCc1ccc(Cl)cc1Cl (centres undefined)	nt	1	nt	nt	96	nt	98
NS(=O)(=O)c1ccc(N/N=C/c2ccc[nH]2)c([N+](=O)[O-])c1	nt	2	-5	0	98	nt	nt
CCC(c1nnnn1-c1ccc2c(c1)OCCO2)N1CCN(c2ccc(C(F)(F)F)cc2[N+](=O)[O-])CC1 (centres undefined)	nt	nt	nt	nt	95	nt	nt
COCCOc1ccc(C(F)(F)F)cc1NC(=O)COC(=O)c1cc[n+]([O-])cc1	-15	1	4	0	99	15	nt
